# Data taken from paper PMC8590456 (Nature chemical biology, 2021).
# Experiments:
# [1] = target: CDK13 (Homo sapiens, UniProt Q14004); assay: Immunoblot of CDK13 protein level in Jurkat cells; assay type: cell-based; details: 6 h, indicated concentrations
# Summary of the method: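 Jurkat cells were treated 6 h with DMSO or CDK12 degraders at the indicated concentrations in a preliminary screen. Lysis was in NP40 buffer with protease and phosphatase inhibitors plus 1 mM PMSF. Immunoblots for CDK12, CDK13 and β-actin were imaged on an infrared scanner.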
# [2] = test system: CRBN−/− cells (Jurkat and MOLT4); assay: 3-day growth rate inhibition; assay type: cell-based, Human; details: 72 h
# Summary of the method: (§1)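 Cells were kept in RPMI 1640 with 10% FBS at 37 °C and 5% CO2, then plated at 6×10^3 cells/well for 24 h. Time 0 was read, then cells were dosed 10 nM–10 μM for 72 h. Viable cells were read by CellTiter-Glo luminescence. GR values, GR50 and GRmax were calculated from time-0 and 72-h data, with growth relative to DMSO. Mean ± s.d., n=3 biologically independent samples, representative of 2 experiments.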
# [3] = test system: Cyclin K; assay: Immunoblot of Cyclin K protein level in Jurkat cells; assay type: cell-based, Human; details: 6 h
# [4] = test system: Jurkat cells; assay: 3' poly; assay type: cell-based, Human; details: 8 h
# Summary of the method: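 Poly(A) 3'-end libraries were sequenced. Metagene profiles of normalised reads span gene bodies ±2 kb, with sense and antisense reads shown separately. Differential expression used 3' UTR-associated poly(A)-site counts summed per gene. Intronic versus 3' UTR poly(A) usage was compared by odds ratio for transcripts with TPM > 1.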
# [5] = test system: wild-type T-ALL cell lines (Jurkat and MOLT4); assay: 3-day growth rate inhibition; assay type: cell-based, Human; details: GR assay, 72 h
# Summary of the method: as §1
# [6] = target: CDK12 I733V/Cyclin K (Homo sapiens, UniProt Q9NYV4, I733V); assay: 32P-labeled ATP mutated CDK12 kinase assay; assay type: biochemical; details: recombinant I733V CDK12 vs wild type
# Summary of the method: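 GST-CDK12 (714–1063) I733V (site-directed mutagenesis) and GST-cyclin K (1–267) were co-expressed with yeast CAK in Sf9 cells for 72 h. Purification was by GST affinity, TEV tag cleavage and size exclusion. The 0.2 μM complex was preincubated with varying compound concentrations for 5 min at 30 °C. Substrate and 0.2 mM [γ-32P]-ATP were added for 15 min at 30 °C. The reaction was stopped with 50 mM EDTA, spotted onto nitrocellulose, washed in phosphoric acid and scintillation-counted.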
# [7] = test system: Jurkat and MOLT4 cells; assay: Cell cycle analysis by FACS; assay type: cell-based, Human; details: 24 h, BSJ-4-116 50 nM, BSJ-4-116NC 100 nM
# Summary of the method: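 Jurkat or MOLT4 cells (0.5×10^6) were treated 24 h. They were fixed in ice-cold 70% ethanol at −20 °C, treated with RNase A (0.5 mg/ml), stained with propidium iodide (50 µg/ml) and analysed by flow cytometry. […] is given as mean ± s.d. of n=2 biologically independent samples, representative of 2 experiments.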
# [8] = target: CDK9 (Homo sapiens, UniProt P50750+Q96SW2); assay: Immunoblot of CDK9 in parental and resistant cells; assay type: cell-based; details: parental and resistant Jurkat and MOLT4 cells, 250 nM, 8 h
# Sequence of CDK9 (P50750 whole entry): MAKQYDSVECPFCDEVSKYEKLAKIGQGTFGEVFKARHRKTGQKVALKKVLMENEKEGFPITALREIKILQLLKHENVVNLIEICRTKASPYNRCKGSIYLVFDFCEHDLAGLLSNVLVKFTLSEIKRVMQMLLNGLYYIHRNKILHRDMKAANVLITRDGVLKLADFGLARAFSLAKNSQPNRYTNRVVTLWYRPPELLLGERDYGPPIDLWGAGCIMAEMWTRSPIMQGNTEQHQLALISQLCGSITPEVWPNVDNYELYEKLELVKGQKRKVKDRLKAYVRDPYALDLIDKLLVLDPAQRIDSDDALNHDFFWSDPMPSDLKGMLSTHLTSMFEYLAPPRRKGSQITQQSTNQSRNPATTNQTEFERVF
# Sequence of CDK9 (O60563 whole entry partner): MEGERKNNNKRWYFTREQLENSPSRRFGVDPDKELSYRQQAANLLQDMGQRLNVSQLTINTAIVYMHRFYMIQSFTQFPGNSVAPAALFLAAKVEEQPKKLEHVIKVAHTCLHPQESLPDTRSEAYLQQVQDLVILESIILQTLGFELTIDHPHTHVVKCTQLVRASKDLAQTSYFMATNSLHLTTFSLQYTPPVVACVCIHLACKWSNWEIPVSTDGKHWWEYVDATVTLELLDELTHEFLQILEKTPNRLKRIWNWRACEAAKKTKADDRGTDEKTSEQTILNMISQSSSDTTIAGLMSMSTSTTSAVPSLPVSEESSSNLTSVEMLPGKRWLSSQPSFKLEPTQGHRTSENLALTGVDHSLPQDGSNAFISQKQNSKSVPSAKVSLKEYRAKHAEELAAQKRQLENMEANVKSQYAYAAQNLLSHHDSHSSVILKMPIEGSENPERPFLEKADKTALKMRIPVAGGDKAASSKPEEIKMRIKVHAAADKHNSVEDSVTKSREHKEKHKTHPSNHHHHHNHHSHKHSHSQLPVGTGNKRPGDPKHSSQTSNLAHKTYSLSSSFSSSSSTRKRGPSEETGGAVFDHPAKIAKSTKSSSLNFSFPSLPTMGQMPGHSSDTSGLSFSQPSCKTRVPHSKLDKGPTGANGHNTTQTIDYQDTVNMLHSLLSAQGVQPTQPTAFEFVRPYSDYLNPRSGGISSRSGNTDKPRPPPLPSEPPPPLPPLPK
# Sequence of CDK9 (Q96SW2 whole entry): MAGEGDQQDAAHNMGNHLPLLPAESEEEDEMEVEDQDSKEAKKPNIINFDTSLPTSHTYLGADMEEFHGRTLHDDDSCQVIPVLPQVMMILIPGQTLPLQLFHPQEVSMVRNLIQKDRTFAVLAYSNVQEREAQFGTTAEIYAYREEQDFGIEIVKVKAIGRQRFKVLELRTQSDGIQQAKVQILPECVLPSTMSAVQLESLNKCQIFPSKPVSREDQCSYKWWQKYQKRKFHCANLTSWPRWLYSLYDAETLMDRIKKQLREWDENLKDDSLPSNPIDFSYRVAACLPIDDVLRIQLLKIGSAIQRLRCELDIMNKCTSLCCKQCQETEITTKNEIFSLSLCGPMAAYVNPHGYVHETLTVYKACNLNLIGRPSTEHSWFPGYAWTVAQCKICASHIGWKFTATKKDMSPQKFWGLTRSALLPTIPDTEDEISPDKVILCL
# Sequence of CDK9 (Q16531 whole entry partner): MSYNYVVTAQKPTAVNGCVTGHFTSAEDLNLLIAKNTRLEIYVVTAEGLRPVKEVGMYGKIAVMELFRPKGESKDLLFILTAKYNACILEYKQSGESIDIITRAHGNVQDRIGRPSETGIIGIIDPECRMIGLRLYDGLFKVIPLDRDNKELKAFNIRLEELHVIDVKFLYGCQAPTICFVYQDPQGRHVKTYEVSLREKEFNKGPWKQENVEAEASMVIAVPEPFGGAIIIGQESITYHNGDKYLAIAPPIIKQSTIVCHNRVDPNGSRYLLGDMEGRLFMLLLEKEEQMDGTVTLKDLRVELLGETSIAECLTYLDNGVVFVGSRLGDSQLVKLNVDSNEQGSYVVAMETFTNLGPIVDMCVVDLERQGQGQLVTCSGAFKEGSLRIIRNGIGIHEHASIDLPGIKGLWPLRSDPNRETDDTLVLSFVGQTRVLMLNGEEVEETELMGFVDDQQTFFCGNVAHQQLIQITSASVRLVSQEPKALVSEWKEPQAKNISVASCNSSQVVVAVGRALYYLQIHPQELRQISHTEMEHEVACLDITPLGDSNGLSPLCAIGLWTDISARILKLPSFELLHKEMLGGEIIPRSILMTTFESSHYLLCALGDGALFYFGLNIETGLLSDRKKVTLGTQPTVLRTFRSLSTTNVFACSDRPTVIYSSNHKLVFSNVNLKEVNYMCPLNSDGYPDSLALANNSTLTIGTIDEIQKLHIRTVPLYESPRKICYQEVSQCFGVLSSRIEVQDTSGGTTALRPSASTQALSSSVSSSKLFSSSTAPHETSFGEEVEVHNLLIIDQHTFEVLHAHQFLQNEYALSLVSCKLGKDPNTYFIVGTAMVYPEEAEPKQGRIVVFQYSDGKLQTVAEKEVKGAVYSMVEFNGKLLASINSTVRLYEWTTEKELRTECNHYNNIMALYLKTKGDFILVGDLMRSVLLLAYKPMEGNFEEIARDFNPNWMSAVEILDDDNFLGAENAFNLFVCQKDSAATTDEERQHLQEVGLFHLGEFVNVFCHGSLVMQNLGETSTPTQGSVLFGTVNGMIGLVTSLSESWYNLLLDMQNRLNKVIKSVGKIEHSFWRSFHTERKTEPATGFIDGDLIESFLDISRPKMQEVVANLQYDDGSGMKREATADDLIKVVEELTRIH
# Summary of the method: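 Parental and resistant Jurkat and MOLT4 cells were treated 8 h with DMSO, CDK12 degraders or a CDK9 degrader (250 nM). Lysis was in NP40 buffer with protease and phosphatase inhibitors plus 1 mM PMSF. Immunoblots for CDK12 and CDK9, with GAPDH loading control, were imaged on an infrared scanner. Representative of n=2 independent experiments.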
# Sequence of CDK13 (Q14004 whole entry): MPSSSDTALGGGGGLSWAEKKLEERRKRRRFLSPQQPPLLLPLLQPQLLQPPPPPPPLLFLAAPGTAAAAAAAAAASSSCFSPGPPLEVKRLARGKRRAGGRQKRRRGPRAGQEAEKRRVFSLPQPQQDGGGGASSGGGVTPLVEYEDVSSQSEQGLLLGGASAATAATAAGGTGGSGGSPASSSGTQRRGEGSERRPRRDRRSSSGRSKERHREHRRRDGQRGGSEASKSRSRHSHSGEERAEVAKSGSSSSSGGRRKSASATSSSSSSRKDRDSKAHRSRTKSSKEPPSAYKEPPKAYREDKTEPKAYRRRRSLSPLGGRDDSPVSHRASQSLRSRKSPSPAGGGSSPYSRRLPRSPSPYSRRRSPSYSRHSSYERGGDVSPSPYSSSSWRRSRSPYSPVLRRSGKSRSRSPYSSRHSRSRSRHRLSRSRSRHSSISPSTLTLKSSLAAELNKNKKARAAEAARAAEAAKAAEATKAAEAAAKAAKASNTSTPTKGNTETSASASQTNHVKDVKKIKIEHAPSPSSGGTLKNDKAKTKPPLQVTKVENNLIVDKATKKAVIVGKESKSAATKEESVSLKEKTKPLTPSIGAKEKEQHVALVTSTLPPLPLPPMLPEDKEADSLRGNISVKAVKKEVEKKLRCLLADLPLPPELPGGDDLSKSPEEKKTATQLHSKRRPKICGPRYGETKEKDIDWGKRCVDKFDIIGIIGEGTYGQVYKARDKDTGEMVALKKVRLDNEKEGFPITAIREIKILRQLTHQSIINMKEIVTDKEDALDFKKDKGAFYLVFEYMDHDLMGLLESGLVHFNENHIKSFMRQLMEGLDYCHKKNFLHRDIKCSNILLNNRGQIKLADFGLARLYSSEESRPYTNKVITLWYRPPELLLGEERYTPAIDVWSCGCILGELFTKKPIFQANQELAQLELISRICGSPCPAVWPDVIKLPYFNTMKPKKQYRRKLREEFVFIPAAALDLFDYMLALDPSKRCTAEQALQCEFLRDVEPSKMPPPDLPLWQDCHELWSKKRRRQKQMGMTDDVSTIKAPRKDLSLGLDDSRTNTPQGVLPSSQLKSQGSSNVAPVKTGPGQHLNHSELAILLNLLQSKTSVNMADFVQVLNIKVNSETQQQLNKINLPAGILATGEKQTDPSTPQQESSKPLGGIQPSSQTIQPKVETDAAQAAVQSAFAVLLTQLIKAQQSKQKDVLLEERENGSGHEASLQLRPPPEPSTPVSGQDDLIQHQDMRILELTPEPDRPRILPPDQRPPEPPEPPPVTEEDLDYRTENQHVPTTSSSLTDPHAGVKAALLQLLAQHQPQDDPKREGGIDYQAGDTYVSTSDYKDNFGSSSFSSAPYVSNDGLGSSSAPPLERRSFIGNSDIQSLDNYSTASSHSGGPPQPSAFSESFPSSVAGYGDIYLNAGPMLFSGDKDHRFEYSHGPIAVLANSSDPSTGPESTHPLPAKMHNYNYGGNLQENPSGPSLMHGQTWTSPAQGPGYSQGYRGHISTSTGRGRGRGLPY
# Sequence of CDK13 (O75909 whole entry partner): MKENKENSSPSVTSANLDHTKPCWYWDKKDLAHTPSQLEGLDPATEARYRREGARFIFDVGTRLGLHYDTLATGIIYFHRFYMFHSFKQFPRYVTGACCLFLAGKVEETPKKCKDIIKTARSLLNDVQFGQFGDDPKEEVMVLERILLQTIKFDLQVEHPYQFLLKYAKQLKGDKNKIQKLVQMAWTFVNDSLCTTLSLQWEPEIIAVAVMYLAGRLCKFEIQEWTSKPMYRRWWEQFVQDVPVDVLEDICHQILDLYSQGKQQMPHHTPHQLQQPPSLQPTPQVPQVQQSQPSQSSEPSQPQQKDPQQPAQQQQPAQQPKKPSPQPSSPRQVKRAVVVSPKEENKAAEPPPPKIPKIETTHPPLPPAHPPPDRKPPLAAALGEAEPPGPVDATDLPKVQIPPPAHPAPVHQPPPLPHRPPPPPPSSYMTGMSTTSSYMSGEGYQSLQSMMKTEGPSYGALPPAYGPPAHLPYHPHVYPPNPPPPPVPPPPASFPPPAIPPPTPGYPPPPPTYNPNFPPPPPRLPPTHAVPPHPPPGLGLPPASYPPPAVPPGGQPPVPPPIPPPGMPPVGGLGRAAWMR
SMILES,CDK13 protein level [1],sensitivity of CRBN−/− cells in GR assay [2],Cyclin K protein level [3],genes differentially expressed vs DMSO control cells ([4]; 50 nM) [gene],fold less potent than BSJ-4-116 [5] [fold],effect of I733V on binding affinity in in vitro kinase assay [6],annotated terminal or 3' poly(A) sites (metagene analysis) [4],"downregulated transcripts ([4]; BSJ-4-116 50 nM, THZ531 250 nM, FDR <= 0.01)",cell cycle distribution [7],sensitivity of resistant cells to CDK9 degrader [8]
CC(C)S(=O)(=O)c1ccccc1Nc1nc(N[C@@H]2CCCN(CCCCCCCNC(=O)COc3cccc4c3C(=O)N(C3CCC(=O)N(C)C3=O)C4=O)C2)ncc1Cl (stereo partly shown) [BSJ-4-116NC],no effect,responding similarly,no effect,1,10,–,–,–,–,–
CN(C)C/C=C/C(=O)Nc1ccc(C(=O)N2CCC[C@@H](Nc3ncc(Cl)c(-c4c[nH]c5ccccc45)n3)C2)cc1 [THZ531],no effect,responding similarly,no effect,–,–,loss of binding affinity,significant loss,7050,accumulation of G2/M cells,–
CC(C)(C)c1cnc(CSc2cnc(NC(=O)C3CCN(CC(=O)NCCOCCOCCOCCNc4cccc5c4C(=O)N(C4CCC(=O)NC4=O)C5=O)CC3)s2)o1 (stereo not shown) [THAL-SNS-032],–,–,–,–,–,–,–,–,–,remained equally sensitive
